From PubChem
PLAP act = activates human placental alkaline phosphatase; 1.2% of 96,000 active; activation fold at 20 µM; purified PLAP enzyme, luminescent substrate read-out; stronger effect = higher value; in the data active = activation fold above about 2
Ecoli tolC = blocks growth of E. coli BW25113 tolC mutant | 2.2% of 65,000 active | OD615 | growth inhibition, % at 10 µM (by protocol);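 active = growth inhibition at or above a cutoff equal to the mean over every tested compound plus 3 SD, cut at about 60% in these data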;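 note: growth measured after 20 h incubation at 37 °C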
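Material: E. coli BW25113 ΔtolC::kan, tolC deletion mutant strain. Measure: percent growth inhibition. Schedule: 37 °C, 20 h exposure. Doses: single-point testing at 10 µM. Signal: A615 absorbance measurement. Buffer or medium: kanamycin-containing LB broth (50 µg/mL).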
PostGolgi yeast = growth inhibition of a yeast mutant, post-Golgi transport screen. AID 739. inhibition, % at 10 µM. 0.9% of 98,000 active. post-Golgi transport phenotypic cell assay;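 note: yeast cells grown in 1536-well plates; yeast grown about 18 h at 30C before absorbance read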
E coli WT exp = blocks growth of wild type E. coli BW25113 | OD600 absorbance | growth inhibition, % at 100 µM | 0.15% of 98,000 active;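 active = growth inhibition above about 50% at one test dose, limit read from the data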;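 note: growth measured after 20 h incubation at 37 °C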
PostGolgi ctrl = growth of the yeast control strain, post-Golgi counter-screen; efflux-deficient yeast background strain, growth absorbance A615, 16 h; inhibition, % at 10 µM; 5% of 98,000 active
HePTP inh = blocks human HePTP tyrosine phosphatase; inhibition, % at 20 µM; P35236; 0.64% of 110,000 active; recombinant HePTP phosphatase activity, OD absorbance; in the data active = inhibition above about 50%;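 note: plate controls were vehicle for no effect and reference inhibitor for full effect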
Target sequence (P35236 whole entry, looked up): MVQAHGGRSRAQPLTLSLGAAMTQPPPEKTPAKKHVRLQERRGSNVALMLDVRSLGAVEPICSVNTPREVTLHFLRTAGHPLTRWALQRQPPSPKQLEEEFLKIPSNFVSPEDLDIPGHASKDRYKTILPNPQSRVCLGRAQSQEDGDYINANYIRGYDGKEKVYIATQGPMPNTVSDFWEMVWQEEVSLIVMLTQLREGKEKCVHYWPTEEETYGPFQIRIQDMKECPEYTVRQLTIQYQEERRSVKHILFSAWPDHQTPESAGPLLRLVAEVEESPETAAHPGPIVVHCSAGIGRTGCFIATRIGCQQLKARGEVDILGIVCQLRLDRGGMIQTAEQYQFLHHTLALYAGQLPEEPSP
The depositor's hits bear a star; nt = not tested or not shown. Sampled rows, rich in hits. Any-hit rate of the full collection: about 5.4%. Cut-off read from the data, not from the text of the source, unless noted: active = inhibition above about 30%; inactive = the rest.

SMILES	PLAP act	Ecoli tolC	PostGolgi yeast	E coli WT exp	PostGolgi ctrl	HePTP inh
C=C(C)c1cccc(C(C)(C)NC(=O)Nc2ncccn2)c1	1	-12.2	3.4	8.0	56.9*	3.9
COc1ccc(/C=N/n2c(SC)nnc2-c2ccccc2)c(OC)c1OC	1.5	21.8	0.2	1.0	5.5	15.8
Cc1ccc(NC(=O)C2CC(=O)N(c3ccc4c5c(cccc35)CC4)C2)cc1 (stereo not given)	1.4	nt	-3.0	-12.0	30.6*	nt
O=C(Nc1nnc(-c2cccs2)o1)c1cccc(Oc2ccccc2)c1	1.4	97.0*	34.1*	29.0	21.9	2.9
CCOC(=O)c1ccc(COC(=O)c2nonc2N)cc1	1	-21.6	-2.3	2.0	2.9	2.6
CCCCOc1ccc(C(=O)N2c3ccccc3CC2C)cc1 (stereo not given)	nt	nt	nt	nt	nt	104.0*
COc1cccc(Oc2cn[nH]c2-c2ccc(O)cc2O)c1	2*	96.5*	-0.9	24.0	16.1	-6.6
O=C(O)c1ccccc1NC(=O)C1CCCO1 (stereo not given)	1	-15.2	-13.9	1.0	7.8	1.6
Cc1ccc(S(=O)(=O)N(CC(=O)O)Cc2ccccc2F)cc1	1.1	7.8	-7.3	5.0	2.3	5.3
COc1ccccc1/C=C(/NC(=O)c1ccc(C)cc1)C(=O)Nc1ccc(S(N)(=O)=O)cc1	nt	nt	nt	nt	nt	4.6
Cc1onc(-c2ccccc2Cl)c1C(=O)N1CCCCCC1	nt	nt	nt	nt	nt	5.6
CCC(C)c1ccc(NC(=O)c2c(-c3c(Cl)cccc3Cl)noc2C)cc1 (stereo not given)	nt	nt	nt	nt	nt	7.2
CC(C)C(c1nnnn1C1CCCCC1)N1CCN(c2ncccn2)CC1 (stereo not given)	1.4	0.0	51.5*	8.0	82.5*	0.4
O=C1C2C3C=CC(CC3)C2C(=O)N1/N=C/c1ccccc1I (stereo not given)	nt	nt	nt	nt	nt	-8.0
Cc1nn2c(-n3ccnc3)c3c(nc2c1-c1ccccc1)CCC3	1.1	-9.6	74.2*	1.0	81.3*	7.7
CN(Cc1ccccc1)C(NC(=O)c1ccccc1)C(Cl)(Cl)Cl (stereo not given)	0.7	nt	9.5	1.0	34.8*	nt
COc1ccc(C2=Nn3c(nnc3-c3ccc(OC)cc3)SC2)cc1	1.1	27.4	28.7	-1.0	42.3*	-4.2
Cc1ccc2cccc(Oc3nnnn3-c3ccccc3)c2n1	0.9	4.8	18.4	5.0	30.0*	3.0
COc1ccc(Cn2nnnc2C(c2cccs2)N2CCOCC2)cc1 (stereo not given)	1.4	-8.4	7.5	-9.0	7.1	-8.2
O=C(N/N=C/c1ccc(O)c(I)c1)c1cccc([N+](=O)[O-])c1	nt	nt	nt	nt	nt	6.0
N#C/C(=C\c1cn[nH]c1-c1ccc(Cl)cc1)C(=O)NCc1ccccc1	2.1*	nt	-1.0	-15.0	21.1	nt
Cc1ccc(-c2noc(CN3CCOCC3)n2)cc1	1.1	nt	12.2	6.0	1.5	nt
CCN(C(=O)c1cc2cc3ccc(C)cc3nc2o1)c1ccc(OC)cc1	1.5	72.1*	6.6	-15.0	17.0	-3.4
CCCCOc1cccc(-c2cc(C(=O)NNC(=S)NCC)c3ccccc3n2)c1	1.1	nt	23.1	3.0	14.5	nt
Cc1ccc(S(=O)(=O)Nc2ccccc2C(=O)O)cc1	nt	nt	nt	nt	nt	4.3
SMILES	PLAP act	Ecoli tolC	PostGolgi yeast	E coli WT exp	PostGolgi ctrl	HePTP inh
CCOC(=O)c1ccc(NC(=O)CN(c2ccc(F)cc2)S(=O)(=O)c2ccccc2)cc1	nt	nt	nt	nt	nt	-5.2
O=C(Nc1nnc(-c2ccc(Cl)cc2)o1)Nc1ccccc1Cl	1	nt	3.1	-2.0	10.5	nt
COc1ccc(C(=O)ON=C2CCN(c3ccc([N+](=O)[O-])cc3)CC2)cc1	0.7	nt	5.5	-4.0	35.8*	nt
COc1ccccc1NC(=S)NNC(=O)c1cc(C)n(C)n1	2.8*	nt	0.6	6.0	6.3	nt
CN=C(Nc1ccccc1)SC1CC(=O)N(c2ccc(C(=O)OC)cc2)C1=O (stereo not given)	1.2	nt	4.8	-7.0	36.8*	nt
CCn1c(Cn2nnc(-c3ccccc3)n2)nnc1SCC(=O)N1CCOCC1	1.2	2.3	25.0	5.0	2.7	2.9
O=C(NN1C(=O)/C(=C/c2c(Cl)cccc2Cl)SC1=S)c1ccccc1O	nt	nt	nt	nt	nt	-23.0
O=Cc1ccc(OC(=O)c2sc3ccccc3c2Cl)cc1	nt	nt	nt	nt	nt	-8.5
O=C1CC(c2cc(Br)ccc2F)c2cc3c(cc2N1)CCC3 (stereo not given)	1	nt	1.9	-7.0	34.6*	nt
Cc1cccc(N(CC(=O)NC2CCCC2)C(=O)CCCC(=O)Nc2ccccn2)c1	2*	-8.6	-7.1	0.0	8.6	9.5
Cc1nnc(NC(=O)c2cc(-c3cccs3)nc3ccccc23)s1	nt	nt	nt	nt	nt	101.8*
CN(C(=O)CN1CCC(NC(=O)C2CCCCC2)CC1)C1CCCCC1	2*	-7.7	-1.0	-3.0	1.6	1.3
Cc1cc(C)c(OCCCCN2CCCCC2)c(C)c1	nt	nt	nt	nt	nt	0.1
CCn1c(CNc2ccc(Cl)cc2)nnc1SCC(=O)NCc1ccccc1	1.6	nt	15.9	12.0	8.7	6.5
O=C(Nc1ccc(Cl)c(-c2nc3ncccc3o2)c1)c1ccccc1	nt	nt	nt	nt	nt	-1.7
O=C(CN1CCN(c2ncc(C(F)(F)F)cc2Cl)CC1)NCCNc1ncc(C(F)(F)F)cc1Cl	1.1	nt	-1.6	5.0	84.7*	nt
O=c1c(Cl)nc2cc(Cl)ccc2n1CCNc1ncc(C(F)(F)F)cc1Cl	1	nt	75.8*	-2.0	98.8*	nt
CCOc1ccc(Cl)cc1CSc1n[nH]c(CC)n1	1.7	-2.1	-8.7	10.0	34.5*	11.4
O=S(=O)(c1ccc(F)c(F)c1)N1CCN(Cc2ccc3c(c2)OCO3)CC1	0.9	6.9	6.8	-1.0	11.8	5.5
COC(=O)c1cc2c(-c3ccccc3)c(C)c3ccccn3c-2c1C(=O)OC	1.2	nt	4.7	-9.0	42.5*	nt
Cc1cc(C)c2[nH]c(=O)c(CN(Cc3nnnn3C3CCCC3)C3CCCCC3)cc2c1	0.9	13.3	6.2	-5.0	1.2	7.2
Cc1ccccc1C(=O)NNC(=O)Cc1ccccc1	2*	nt	20.7	7.0	-3.9	1.6
[O-][n+]1c2c(c3c4non(O)c4ccc31)CCCC2	0.8	nt	31.2*	4.0	81.7*	nt
CC(C)(C)NC(=O)NC(=O)CN1CCN(c2ncc(C(F)(F)F)cc2Cl)CC1	1.6	nt	-2.9	1.0	32.1*	nt
O=C(CC1Nc2ccccc2NC1=O)NCc1ccccc1 (stereo not given)	nt	nt	nt	nt	nt	3.5
SMILES	PLAP act	Ecoli tolC	PostGolgi yeast	E coli WT exp	PostGolgi ctrl	HePTP inh
CC(C)COC(=O)c1ccc2c(c1O)C(=O)c1ccccc1C2=O	1	nt	103.9*	-4.0	22.8	nt
CC(C)(C)c1cnnn1-c1ccc(NC(=O)c2ccc(Br)o2)cc1	1	20.5	4.9	12.0	44.5*	13.6
CC(=O)N1CCN(C(=O)COc2ccc(Br)cc2)CC1	1.2	-8.1	-1.9	8.0	10.8	2.8
CN(C)C1=C(C#N)C(C2CCCCC2=O)c2c(c3ccccc3n2C)N1c1ccc([N+](=O)[O-])cc1 (stereo not given)	nt	nt	nt	nt	nt	103.6*
O=C(Nc1ccc2nn(-c3ccccc3)nc2c1)c1ccc(Br)o1	0.9	-6.6	-3.7	-7.0	-1.7	8.3
Cc1ccc(OCC(=O)N2CCC(N3CCCCCC3)CC2)cc1	1.4	-4.2	-2.4	3.0	34.6*	2.3
